Published values of several laboratories.
Each line is one published result; the experiments were not run side by side.
Target: Serine/threonine-protein kinase D2 (PRKD2, Homo sapiens, UniProt Q9BZL6)
Sequence (Q9BZL6 1-878, as in one of the studies): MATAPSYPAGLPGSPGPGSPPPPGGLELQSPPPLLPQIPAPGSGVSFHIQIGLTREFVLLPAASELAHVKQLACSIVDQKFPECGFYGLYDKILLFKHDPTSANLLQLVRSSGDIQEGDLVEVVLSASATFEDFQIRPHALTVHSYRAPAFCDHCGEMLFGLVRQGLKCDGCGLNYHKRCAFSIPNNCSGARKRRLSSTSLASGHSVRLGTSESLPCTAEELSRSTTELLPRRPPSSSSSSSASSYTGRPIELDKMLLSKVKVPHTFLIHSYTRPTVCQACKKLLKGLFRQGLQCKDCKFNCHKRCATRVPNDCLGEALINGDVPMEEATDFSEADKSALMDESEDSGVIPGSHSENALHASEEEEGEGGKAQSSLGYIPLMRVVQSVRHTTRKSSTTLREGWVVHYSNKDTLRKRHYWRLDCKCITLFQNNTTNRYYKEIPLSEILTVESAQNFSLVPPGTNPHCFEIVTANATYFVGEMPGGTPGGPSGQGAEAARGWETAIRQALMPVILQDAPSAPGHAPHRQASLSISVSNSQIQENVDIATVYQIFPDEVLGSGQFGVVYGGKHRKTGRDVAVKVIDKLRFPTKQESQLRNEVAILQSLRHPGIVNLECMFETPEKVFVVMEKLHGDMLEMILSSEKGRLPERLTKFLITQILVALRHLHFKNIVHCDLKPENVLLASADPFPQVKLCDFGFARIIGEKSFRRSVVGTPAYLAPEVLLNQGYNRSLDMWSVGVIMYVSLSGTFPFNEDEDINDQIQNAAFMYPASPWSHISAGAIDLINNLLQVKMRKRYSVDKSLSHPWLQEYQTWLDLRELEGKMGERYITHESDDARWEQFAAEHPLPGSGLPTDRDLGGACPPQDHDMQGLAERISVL

`Cn1cnc(Br)c1C1=CN(c2ncnc3[nH]cnc23)CCS1` gave an inhibition of 19.1% (enzyme activity, inhibitor, radiometric; 50 nM).
`COc1cc2ncnc(Nc3ccc(Oc4ccccc4)c(C)c3C)c2cc1OC` has an inhibition of 2% (enzyme activity, inhibitor; 1 µM).
The inhibition of `CCCS(=O)(=O)Nc1ccc(F)c(C(=O)c2c[nH]c3ncc(-c4ccc(Cl)cc4)cc23)c1F` is reported as < 10% (enzyme activity, inhibitor; 1 µM).
With `CC(C)CC(=O)N1CCc2nc(-c3ccc(Br)cc3)nc(N(C)Cc3ccccc3)c2C1` the remaining binding was 100% (cell-free assay, competition with immobilised ligand; 0.1 µM).
The inhibition of `CCCCNc1ncc2c(-c3ccc(F)cc3)nn(C[C@H]3CC[C@H](N)CC3)c2n1` is reported as 28.3% (target engagement in cells, inhibitor, chemoproteomics; 20 mM).
For `CCN(CC)CCNC(=O)c1c(C)[nH]c(/C=C2\C(=O)Nc3ccc(F)cc32)c1C`, the inhibition was 30% (enzyme activity, inhibitor; 0.3 µM).
`COc1ccc(COc2ccc(Cc3cnc(N)nc3N)cc2OC)cc1` has a remaining signal of 99.4% (cell-free assay; 0.5 µM).
`Cn1c2c(c3ccc(Cl)c(Cl)c31)C(C#N)C(C)(C)NC2=O` (stereo not drawn) gave a ΔTm of 0.2 °C (thermal stability, DSF; 10 µM).
The inhibition of `CCOc1cc(-c2nncn2C)ccc1Nc1ncc2cc(C)nc(NCC(C)(C)C)c2n1` is reported as < 15% (enzyme activity, inhibitor, FRET; 1 µM).
For `Cc1ccc(Nc2nccc(N(C)c3ccc4c(C)n(C)nc4c3)n2)cc1S(N)(=O)=O`, the inhibition was 9% (enzyme activity, inhibitor; 0.3 µM).
The remaining binding of `CSc1cccnc1N1CCN(Cc2nc3ccccc3[nH]2)CC1` is reported as 100% (cell-free assay, competition with immobilised ligand; 1 µM).
With `O=C1NC(=O)c2cc(Nc3ccc(F)cc3)c(Nc3ccc(F)cc3)cc21` the remaining signal was 86.8% (cell-free assay; 0.5 µM).
`Nc1cnc(N2CCc3cc(S(=O)(=O)Nc4c(F)cc(Cl)cc4F)cc(N4CCCC4=O)c32)nc1` gave a remaining binding of 100% (cell-free assay, competition with immobilised ligand; 1 µM).
The ΔTm of `Cn1c2c(Cl)c(Cl)ccc2c2cc[nH]c(=O)c21` is reported as 0.4 °C (thermal stability, DSF; 10 µM).
`COc1cccc(CNC(=O)c2nc3scc(COCc4ccc(C(=O)O)cc4)c3c(=O)[nH]2)c1` gave a remaining binding of 100% (cell-free assay, competition with immobilised ligand; 1 µM).
`Cn1cncc1C1=CN(c2ncnc3[nH]cnc23)CCS1` gave an inhibition of 93.1% (enzyme activity, inhibitor, radiometric; 2 µM).
The remaining activity of `COc1cc(Cl)c(C(=O)N[C@@H](CN[C@H]2CC[C@@H](N)CC2)Cc2ccc(C#N)cc2)cc1-c1ccc(CN[C@H](C)c2ccc(C)cc2)o1` is reported as 109% (enzyme activity, inhibitor; 1 µM).
For `Cc1sc(C(=O)NC2COC2)cc1-n1cc(NC(=O)Nc2c(F)cccc2Cl)cn1`, the remaining activity was 95.7% (enzyme activity, inhibitor; 10 µM).
For `C[C@@]1(Cc2ccc(C#N)cc2)C(=O)N(c2cc(Cl)cc(Cl)c2)c2ncc(C(=O)NC3(c4nc(C5CCC5)no4)CC3)n21`, the remaining binding was 100% (cell-free assay, competition with immobilised ligand; 1 µM).
With `Cc1ccc(C(=O)Nc2ccc(CN3CCN(C)CC3)c(C(F)(F)F)c2)cc1C#Cc1cnc2cccnn12` the remaining activity was 95% (enzyme activity, inhibitor; 23.5 nM).
`O=C1Nc2ccc(Cl)cc2C1=Cc1cc(Cl)c(O)c(Cl)c1` has a remaining signal of 95.5% (cell-free assay; 0.5 µM).
The inhibition of `COc1cccc2c(NCc3ccccc3)nc(-n3c(N)nc4ccccc43)nc12` is reported as -4.3% (target engagement in cells, inhibitor, chemoproteomics; 20 mM).
`Cn1nc(C(F)(F)F)cc1-c1cnc(N2CCc3cc(S(=O)(=O)Nc4c(F)cc(Cl)cc4F)cc(N4CCCC4=O)c32)nc1` gave a remaining binding of 95% (cell-free assay, competition with immobilised ligand; 1 µM).
`CN1CC(Oc2cnc(C#N)cc2-c2ccn3nc(NC(=O)C4CC4)cc3c2)C1` gave an inhibition of -22% (enzyme activity, inhibitor; 1 µM).
For `CC(C)(C)c1nc2c(s1)c1nc(N)ncc1c1ccc(NS(=O)(=O)c3c(F)cccc3F)c(F)c12`, the remaining activity was 79% (enzyme activity, inhibitor, radiometric; 1 µM).
`CNC(=O)c1cc(Oc2ccc(NC(=O)Nc3ccc(Cl)c(C(F)(F)F)c3)cc2)ccn1` gave an inhibition of 5% (enzyme activity, inhibitor; 0.3 µM).
`Cn1c2c(Cl)c(Cl)ccc2c2cn[nH]c(=O)c21` gave a ΔTm of 0.1 °C (thermal stability, DSF; 10 µM).
With `CNC(=O)Nc1ccc2c(c1)[C@@]1(CC2)OC(=O)N(CC(=O)N(Cc2ccc(F)cc2)[C@@H](C)C(F)(F)F)C1=O` the remaining binding was 100% (cell-free assay, competition with immobilised ligand; 1 µM).
With `CC(C)(O)[C@H]1CC[C@H](Nc2ccc3ncc(-c4cccc(C(F)(F)F)c4)n3n2)CC1` the remaining activity was 92% (enzyme activity, inhibitor; 1 µM).
The ΔTm of `N#CC1c2c([nH]c3c(Cl)c(Cl)ccc23)C(=O)NC12CCCCC2` (racemic) is reported as 0.1 °C (thermal stability, DSF; 10 µM).
`Cc1ccc(NC(=O)c2ccc(C)c(C(F)(F)F)c2)cc1C#Cc1nn(C2CCC(O)CC2)c2ncnc(N)c12` (stereo not drawn) gave a remaining signal of 108% (cell-free assay; 10 µM).
The remaining binding of `COc1cc(-c2cn(C3CCc4ccccc4N(CC(F)(F)F)C3=O)nn2)ccc1-n1ccc(C)n1` (stereo not drawn) is reported as 86% (cell-free assay, competition with immobilised ligand; 1 µM).
`CC1(C)NC(=O)c2[nH]c3c(Cl)c(Cl)ccc3c2C1C#N` (stereo not drawn) has a ΔTm of -0.1 °C (thermal stability, DSF; 10 µM).
